Converted amounts (≈) assume the structure as drawn.
test system: Mycobacterium tuberculosis; assay: Antitubercular activity against rifampicin-resistant Mycobacterium tuberculosis assessed as growth inhibition after 2 to 3 weeks by broth microdilution method; format: functional
Summary of the method: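 Primary screen of all compounds against H37Rv at a single concentration in triplicate by microplate dilution. Actives then went to MIC determination by broth microdilution against H37Rv, rifampicin-resistant and XDR-1 isolates. Plates incubated 2–3 weeks at 37 °C in a CO2 incubator. MIC read visually as absence of growth turbidity. Rifampicin and linezolid served as reference drugs.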

Structure (SMILES)	MIC [µg/mL]
CC(=O)NC[C@H]1CN(c2ccc(N3CCN(Cc4cc(-c5cccc(Cl)c5)n(-c5ccccc5F)c4C)CC3)c(F)c2)C(=O)O1	8 (≈ 12.6 µM)
CC(=O)NC[C@H]1CN(c2ccc(N3CCN(Cc4cc(-c5ccc(C(C)C)cc5)n(-c5ccc(F)cc5F)c4C)CC3)c(F)c2)C(=O)O1	4 (≈ 6.06 µM)
Cc1ccccc1-c1cc(CN2CCN(c3ccc(N4C[C@H](Cn5cc(-c6cncn6C)nn5)OC4=O)cc3F)CC2)c(C)n1-c1ccc(F)cc1	4 (≈ 5.68 µM)
Cc1c(CN2CCN(c3ccc(N4C[C@H](Cn5cc(-c6ccccc6)nn5)OC4=O)cc3F)CC2)cc(-c2cccc(Cl)c2)n1-c1ccccc1F	> 16
Cc1c(CN2CCN(c3ccc(N4C[C@H](Cn5cc(-c6ccccc6)nn5)OC4=O)cc3F)CC2)cc(-c2ccc(Cl)c(F)c2)n1-c1ccc(OC(F)(F)F)cc1	> 16
Cc1ccc(-c2cc(CN3CCN(c4ccc(N5C[C@H](Cn6cc(-c7ccccc7)nn6)OC5=O)cc4F)CC3)c(C)n2-c2ccc(Cl)c(Cl)c2)cc1	> 16
Cc1c(CN2CCN(c3ccc(N4C[C@H](Cn5cc(-c6ccccc6)nn5)OC4=O)cc3F)CC2)cc(-c2ccc(F)cc2F)n1-c1cc(F)ccc1Br	> 16
Cc1cccc(-c2cn(C[C@H]3CN(c4ccc(N5CCN(Cc6cc(-c7ccccc7C)n(-c7ccc(F)cc7)c6C)CC5)c(F)c4)C(=O)O3)nn2)c1	> 16
CC(=O)NC[C@H]1CN(c2ccc(N3CCN(Cc4cc(-c5ccc(F)cc5F)n(-c5cc(F)ccc5Br)c4C)CC3)c(F)c2)C(=O)O1	8 (≈ 11.2 µM)
Cc1ccc(-c2cc(CN3CCN(c4ccc(N5C[C@H](Cn6cc(-c7ccccn7)nn6)OC5=O)cc4F)CC3)c(C)n2-c2ccc(Cl)c(Cl)c2)cc1	4 (≈ 5.32 µM)
Cc1c(CN2CCN(c3ccc(N4C[C@H](Cn5cc(-c6ccccn6)nn5)OC4=O)cc3F)CC2)cc(-c2ccc(Cl)c(F)c2)n1-c1ccc(OC(F)(F)F)cc1	4 (≈ 4.97 µM)
Cc1c(CN2CCN(c3ccc(N4C[C@H](Cn5cc(-c6ccccn6)nn5)OC4=O)cc3F)CC2)cc(-c2ccc(F)cc2F)n1-c1ccc(F)cc1	8 (≈ 11.1 µM)
Cc1ccccc1-c1cc(CN2CCN(c3ccc(N4C[C@H](Cn5cc(-c6ccccn6)nn5)OC4=O)cc3F)CC2)c(C)n1-c1ccc(F)c(F)c1	4 (≈ 5.56 µM)
Cc1c(CN2CCN(c3ccc(N4C[C@H](Cn5cc(-c6cncn6C)nn5)OC4=O)cc3F)CC2)cc(-c2ccc(C(C)C)cc2)n1-c1ccc(F)cc1F	8 (≈ 10.7 µM)
Cc1c(CN2CCN(c3ccc(N4C[C@H](Cn5cc(-c6cncn6C)nn5)OC4=O)cc3F)CC2)cc(-c2ccc(F)cc2F)n1-c1ccc(F)cc1	8 (≈ 11 µM)
Cc1ccccc1-c1cc(CN2CCN(c3ccc(N4C[C@H](Cn5cc(-c6cncn6C)nn5)OC4=O)cc3F)CC2)c(C)n1-c1ccc(F)c(F)c1	8 (≈ 11.1 µM)
CC(=O)NC[C@H]1CN(c2ccc(N3CCOCC3)c(F)c2)C(=O)O1 [LINEZOLID]	2 (≈ 5.93 µM)
CO[C@H]1/C=C/O[C@@]2(C)Oc3c(C)c(O)c4c(O)c(c(/C=N/N5CCN(C)CC5)c(O)c4c3C2=O)NC(=O)/C(C)=C\C=C\[C@H](C)[C@H](O)[C@@H](C)[C@@H](O)[C@@H](C)[C@H](OC(C)=O)[C@@H]1C [RIFAMPIN]	> 128
